Experimental data: ChEMBL document CHEMBL5108036, “A concise SAR-analysis of antimicrobial cationic amphipathic barbiturates for an improved activity-toxicity profile” (Eur J Med Chem, 2022)
In brackets after ≈: the same amount, converted by molar mass. Activity calls are given as the source filed them. No cut-off for these calls is given here.

Legend:
[1] = Solubility in pure water; type: physicochemical
Escherichia coli [2] = test: Antibacterial activity against Escherichia coli ATCC 25922 incubated for 48 hrs and measured by broth microdilution assay; type: functional
Outline: (§1)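 MICs in µg/mL were measured against the reference strains S. aureus ATCC 9144, B. subtilis 168, E. coli ATCC 25922 and P. aeruginosa ATCC 27853. Compounds were tested as di-TFA salts.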

Erythrocyte = test: (§2) Hemolytic activity in human RBC measured after 1 hr by microplate reader method; type: toxicity, cell-based; conditions: erythrocyte
Outline: (§3)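 Human red blood cell lysis was used as the cytotoxicity read-out, expressed as EC50 in µg/mL. The highest concentration tested was 500 µM. Compounds were tested as di-TFA salts.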

Staphylococcus aureus = test: Antibacterial activity against Staphylococcus aureus ATCC 9144 incubated for 48 hrs and measured by broth microdilution assay; type: functional; outline: as §1
Bacillus subtilis [3] = test: Antibacterial activity against Bacillus subtilis 168 incubated for 48 hrs and measured by broth microdilution assay; type: functional; outline: as §1
[4] = Selectivity index, ratio HC50 for hemolytic activity in human RBC to MIC for antibacterial activity against Pseudomonas aeruginosa ATCC 27853; type: toxicity; conditions: human red blood cells (erythrocytes)
Outline: (§4)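 SI is the ratio of RBC lysis EC50 to MIC for each reference strain.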

Pseudomonas aeruginosa = test: Antibacterial activity against Pseudomonas aeruginosa ATCC 27853 incubated for 48 hrs and measured by broth microdilution assay; type: functional; outline: as §1
[5] = Selectivity index, ratio HC50 for hemolytic activity in human RBC to MIC for antibacterial activity against Staphylococcus aureus ATCC 9144; type: toxicity; conditions: human red blood cells (erythrocytes); outline: as §4
[6] = Selectivity index, ratio HC50 for hemolytic activity in human RBC to MIC for antibacterial activity against Bacillus subtilis 168; type: toxicity; conditions: human red blood cells (erythrocytes); outline: as §4
[7] = Selectivity index, ratio HC50 for hemolytic activity in human RBC to MIC for antibacterial activity against Escherichia coli ATCC 25922; type: toxicity; conditions: human red blood cells (erythrocytes); outline: as §4
Escherichia coli [8] = test: Disruption of inner membrane integrity in Escherichia coli K12 (ATCC MC1061) transfected with pCGLS-1 at 6.4 to 12.8 times MIC measured by luciferase based bioluminescence assay; type: functional, organism-based; conditions: DDE = dose-dependent effect
Outline: (§5)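 Membrane integrity was read with click beetle lucGR luciferase biosensor strains. Cell suspension containing 1 mM D-luciferin was added to the analytes. Luminescence was read every second for 180 s, normalized to an untreated water control and reported as RLU. At least three independent experiments were run.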

Bacillus subtilis [9] = test: Disruption of inner membrane integrity in Bacillus subtilis 168 (ATCC 23857) at 1.56 to 50 ug/ml measured by luciferase based bioluminescence assay; type: functional, organism-based; conditions: dose 1.56-50 µg/ml; outline: as §5
Escherichia coli [10] = test: Disruption of outer membrane integrity in Escherichia coli K12 (ATCC MC1061) transfected with pCGLS-1 at 3.2 ug/ml measured by NPN based fluorescence assay; type: functional, organism-based; conditions: dose 3.2 µg/ml, DDE = dose-dependent effect
Outline: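 E. coli K12 outer membrane permeability was measured by 1-N-phenylnaphthylamine uptake. Cell suspension with 20 µM NPN was added to the analytes. Fluorescence was read every second for 180 s, normalized to an untreated water control and reported as RFU. At least three independent experiments were run.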

Escherichia coli [11] = test: Antibacterial activity against in Escherichia coli K12 (ATCC MC1061) transfected with pCGLS-1 assessed as decrease in cell viability at 25.6 to 51.2 ug/ml measured by NPN based fluorescence assay; type: functional, organism-based; conditions: dose 25.6-51.2 µg/ml
Outline: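 At the end of the NPN outer membrane assay in E. coli K12, a 10 µL sample was spotted on an agar plate to assess bacterial viability.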

Escherichia coli [12] = test: Antibacterial activity against Escherichia coli K12 (ATCC MC1061) transfected with pCGLS-1 assessed as decrease in bacterial viability at 3.2 to 51.2 ug/ml; type: functional, organism-based; conditions: dose 3.2-51.2 µg/ml
Outline: (§6)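 Biosensor strains (B. subtilis 168; E. coli K12) carry the Photorhabdus luminescens lux operon, so no substrate is added. Cell suspension, about 100-fold denser than in the MIC assay, was added to the analytes. Light was read every second for 180 s, normalized to an untreated water control and reported as RLU. At least three independent experiments were run.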

Bacillus subtilis [13] = test: Antibacterial activity against Bacillus subtilis 168 (ATCC 23857) expressing lux operon in sacA locus (PliaG) assessed as decrease in bacterial viability at 3.2 to 51.2 ug/ml; type: functional, organism-based; conditions: dose 3.2-51.2 µg/ml; outline: as §6
[14] = as §2; type: toxicity, cell-based, Erythrocyte; conditions: human, human red blood cells (erythrocytes); outline: as §3
Escherichia coli [15] = test: Disruption of inner membrane integrity in Escherichia coli K12 (ATCC MC1061) transfected with pCGLS-1 measured by luciferase based bioluminescence assay; type: functional
Outline: (§7)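 Biosensor strains express click-beetle luciferase (lucGR), whose light output needs externally added D-luciferin; light rises when a damaged membrane lets substrate in. Cell suspension with 1 mM D-luciferin is added to the analytes, and luminescence is read every second for 180 s. Signal is normalized to an untreated water control. Cell density is about 100-fold that of the MIC assay, with at least three independent experiments.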

Bacillus subtilis [16] = test: Disruption of inner membrane integrity in Bacillus subtilis 168 ATCC 23857 measured by luciferase based bioluminescence assay; type: functional; outline: as §7

Row | Compound | solubility [1] | MIC (Escherichia coli [2]) | EC50 (Erythrocyte) | MIC (Staphylococcus aureus) | MIC (Bacillus subtilis [3]) | selectivity ratio [4] | MIC (Pseudomonas aeruginosa) | selectivity ratio [5] | selectivity ratio [6] | selectivity ratio [7] | Activity (Escherichia coli [8]) | Activity (Bacillus subtilis [9]) | Activity (Escherichia coli [10]) | Activity (Escherichia coli [11]) | Activity (Escherichia coli [12]) | Activity (Bacillus subtilis [13]) | EC50 at 1 h [14] | MIC (Escherichia coli [15]) | MIC (Bacillus subtilis [16])
1 | Cl.Cl.NCCCN1C(=O)N(CCCN)C(=O)C(Cc2ccc(Br)c(Cl)c2)(Cc2ccc(Br)c(Cl)c2)C1=O | ≤ 1000 µg/mL | 8 µg/mL | 271 µg/mL | 8 µg/mL |  |  |  |  |  |  |  |  |  |  |  |  |  |  | 
2 | N=C(N)NCCCN1C(=O)N(CCCNC(=N)N)C(=O)C(Cc2cc(C(F)(F)F)cc(C(F)(F)F)c2)(Cc2cc(C(F)(F)F)cc(C(F)(F)F)c2)C1=O.O=C(O)C(F)(F)F.O=C(O)C(F)(F)F | < 1000 µg/mL | 8 µg/mL | 445 µg/mL | 4 µg/mL | 2 µg/mL | 28 | 16 µg/mL | 111 | 222 | 56 |  |  |  |  |  |  |  |  | 
3 | N=C(N)NCCCCN1C(=O)N(CCCCNC(=N)N)C(=O)C(Cc2ccc(C(F)(F)F)cc2)(Cc2cc(Br)cc(Br)c2)C1=O.O=C(O)C(F)(F)F.O=C(O)C(F)(F)F (stereo not drawn) |  | 2 µg/mL |  | 2 µg/mL | 4 µg/mL | 10 | 16 µg/mL | 81 | 40 | 81 | Dde | Active | Dde | Active | Active | Active | 161 µg/mL |  | 
4 | N=C(NCCCCCCNC(=N)NC(=N)Nc1ccc(Cl)cc1)NC(=N)Nc1ccc(Cl)cc1 [CHLORHEXIDINE] |  |  |  |  |  |  |  |  |  |  |  |  |  |  |  |  |  | 1.5 µg/mL (≈ 2.97 µM) | 1.5 µg/mL (≈ 2.97 µM)
5 | Cl.Cl.N=C(N)NCCCN1C(=O)N(CCCNC(=N)N)C(=O)C(Cc2cc(C(F)(F)F)cc(C(F)(F)F)c2)(Cc2cc(C(F)(F)F)cc(C(F)(F)F)c2)C1=O | ≤ 1000 µg/mL | 8 µg/mL | 118 µg/mL | 2 µg/mL |  |  |  |  |  |  |  |  |  |  |  |  |  |  | 
6 | Cl.Cl.N=C(N)NCCCN1C(=O)N(CCCNC(=N)N)C(=O)C(Cc2ccc(Br)c(Cl)c2)(Cc2ccc(Br)c(Cl)c2)C1=O | < 1000 µg/mL | 8 µg/mL | 291 µg/mL | 0.5 µg/mL |  |  |  |  |  |  |  |  |  |  |  |  |  |  | 
7 | Cl.Cl.NCCCN1C(=O)N(CCCN)C(=O)C(Cc2cc(C(F)(F)F)cc(C(F)(F)F)c2)(Cc2cc(C(F)(F)F)cc(C(F)(F)F)c2)C1=O | ≤ 1000 µg/mL | 8 µg/mL | 224 µg/mL | 8 µg/mL |  |  |  |  |  |  |  |  |  |  |  |  |  |  | 
8 | NCCCN1C(=O)N(CCCN)C(=O)C(Cc2cc(C(F)(F)F)cc(C(F)(F)F)c2)(Cc2cc(C(F)(F)F)cc(C(F)(F)F)c2)C1=O.O=C(O)C(F)(F)F.O=C(O)C(F)(F)F | < 1000 µg/mL | 8 µg/mL |  | 8 µg/mL | 4 µg/mL | 23 | 8 µg/mL | 23 | 46 | 23 |  |  |  |  |  |  | 176 µg/mL |  | 
9 | NCCCN1C(=O)N(CCCN)C(=O)C(Cc2ccc(Br)c(Cl)c2)(Cc2ccc(Br)c(Cl)c2)C1=O.O=C(O)C(F)(F)F.O=C(O)C(F)(F)F | < 1000 µg/mL | 8 µg/mL |  | 8 µg/mL | 4 µg/mL | 20 | 16 µg/mL | 40 | 81 | 40 |  |  |  |  |  |  | 323 µg/mL |  | 
